TRPML3 ag: human TRPML3 channel agonists, primary screen, cell-based, HEK293 TRPML3-YFP, Fluo-8 calcium fluorescence, 3 µM; Mucolipin-3 (Homo sapiens), Q8TDD5; 100% = the carbachol control signal; activation, % at 3 µM; hit rate 0.29% among 220,000;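 active means activation above its plate's cutoff, the mean activation of the plate's test wells plus 3 SD, cut at about 12% in these data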
Target sequence (Q8TDD5 whole entry, looked up): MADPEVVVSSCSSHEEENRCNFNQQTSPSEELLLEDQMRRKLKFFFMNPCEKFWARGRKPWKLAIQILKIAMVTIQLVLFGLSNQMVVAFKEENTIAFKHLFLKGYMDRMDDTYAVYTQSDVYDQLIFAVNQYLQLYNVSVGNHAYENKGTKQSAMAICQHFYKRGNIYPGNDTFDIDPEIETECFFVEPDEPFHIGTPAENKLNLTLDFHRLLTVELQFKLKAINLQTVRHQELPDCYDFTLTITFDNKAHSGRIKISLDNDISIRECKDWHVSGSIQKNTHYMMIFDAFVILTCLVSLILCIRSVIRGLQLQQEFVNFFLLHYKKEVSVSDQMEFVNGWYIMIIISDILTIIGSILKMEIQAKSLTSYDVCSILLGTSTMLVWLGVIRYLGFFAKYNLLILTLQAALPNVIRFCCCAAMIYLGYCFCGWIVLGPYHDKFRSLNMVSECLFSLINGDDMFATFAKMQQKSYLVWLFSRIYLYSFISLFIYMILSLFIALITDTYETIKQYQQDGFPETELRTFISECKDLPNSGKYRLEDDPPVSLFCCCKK
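system = HEK293 cells stably carrying human TRPML3-YFP | doses = one concentration, 3 µM nominal, 0.3% DMSO | timing = dye loading 1 h 37 °C then 30 min ambient, 125 s read | detection = Fluo-8 calcium dye fluorescence, ex 470-495, em 515-575 nm | benchmarks = high control carbachol 87 µM, low control DMSO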
OXTR agonist: human OXTR agonists, primary screen, fluorescence, CHO-OTR cells, Fluo-8 calcium; Oxytocin receptor (Homo sapiens), P30559; Fluo-8 calcium fluorescence; normalized: DMSO 0%, oxytocin 100%; activation, % at 3 µM; hit rate 0.32% among 320,000; AID 2435, 2010;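 active means activation above the mean of all tested compounds plus 3 SD, cutoff set per screening run, cut at about 20% in these data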;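 further: peak over basal fluorescence ratio from a 100 s FLIPR kinetic read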
V1aR counter: agonists of human V1a receptor, primary screen, counter-screen for OXTR agonist project, fluorescence, CHO-V1R cells; Vasopressin V1a receptor (Homo sapiens), P37288; hit rate 0.25% among 320,000; Fluo-8 calcium fluorescence, agonist mode; 0% DMSO, 100% 3 nM vasopressin; activation, % at 3 µM;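 active means activation above the mean activation of all tested compounds plus 3 SD, per screening run, cut at about 20% in these data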;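 further: signal is peak over basal fluorescence ratio across a 100 second FLIPR read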
OXTR potentiator: human OXTR potentiators, primary screen, fluorescence, CHO-OTR cells, Fluo-8 calcium; Oxytocin receptor (Homo sapiens), P30559; Fluo-8 calcium fluorescence, potentiator mode; 0% = oxytocin EC15, 100% = EC100; activation, % at 3 µM; hit rate 0.061% among 320,000;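 active means activation above that plate's cutoff, the mean activation of tested compounds plus 3 SD, cut at about 6.6% in these data, passing the limit was not always enough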
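System: human OTR in CHO cells / Also added: sub-maximal oxytocin, roughly EC15 / Control set: EC15 oxytocin low, 75 nM oxytocin high / Schedule: 6 min compound pre-incubation at room temperature, 100 s kinetic read / Compound: single-point 3.0 µM / Replication: singlicate / Technique: Fluo-8 calcium dye fluorescence / Read-out basis: % activation of max/min ratio relative to oxytocin controls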
zfTRPN1 agonist: zebrafish TRPN1 channel agonists, primary screen, cell-based, HEK293, calcium fluorescence; transient receptor potential cation channel N1 (TRPN1/NompC), Danio rerio; AID 1424, 2008; HEK293 zebrafish TRPN1-YFP, Fluo-8 calcium fluorescence; 100% = response to 87 µM carbachol; hit rate 0.18% among 220,000; activation, % at 3 µM;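 active means activation above its plate's cutoff, the mean activation of test wells on that plate plus 3 SD, cut at about 19% in these data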
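Assay system: Zebrafish TRPN1-YFP in HEK293 cells | Incubation: Dye loading 1 h at 37 °C, then 30 min room temperature | Measured by: Kinetic Fluo-8 fluorescence, ex 470-495, em 515-575 nm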
Each line names hits and unclear results; the compound was inactive in the other large screens. Most compounds without a hit are left out; they make up all but 0.58% or so of the library.

O=c1nc2s/c(=C\c3ccco3)c(=O)n2nc1Cc1ccc(F)cc1	none
COc1cccc(CNCCc2c[nH]c3ccccc23)c1OCc1ccc(F)cc1	none
O=C(NNc1ccccc1[N+](=O)[O-])Nc1ccc(F)cc1	none
CCOc1ccc(-c2c(C(=O)N/N=C/c3ccsc3)nnn2-c2nonc2N)cc1	OXTR agonist 29, V1aR counter 21 (no result: TRPML3 ag, zfTRPN1 agonist)
COc1cccc(-c2nnc(-c3ccc(C(F)(F)F)cc3)o2)c1OC	none
CC(C)=CCC[C@](C)(O)C1CC[C@]2(C)C1[C@H](O)CC1[C@@]3(C)CC[C@H](O[C@@H]4O[C@H](CO)[C@@H](O)[C@H](O)[C@H]4O[C@@H]4O[C@H](CO)[C@@H](O)[C@H](O)[C@H]4O)C(C)(C)C3CC[C@]12C (stereo not given in full)	OXTR agonist 70.1, V1aR counter 38.1 (no result: TRPML3 ag, zfTRPN1 agonist)
CCN1CCCC1CNC(=O)C(=O)Nc1ccccc1 (stereo not given)	none
COc1cc(/C=C2\SC(=S)N(NC(=O)c3ccc(O)cc3)C2=O)ccc1O	OXTR agonist 63.7, V1aR counter 25.3 (no result: TRPML3 ag, zfTRPN1 agonist)
CC[n+]1c(/C=C(\C)OC)sc2ccccc21	none (no result: OXTR agonist, V1aR counter, OXTR potentiator)
C=CCSC1=C(C#N)C2(CCCCC2)C(C#N)C(=O)N1 (stereo not given)	none
Cc1c(O)cc2c(c1O)C(=O)CC(c1ccccc1)O2 (stereo not given)	OXTR agonist 58.9, V1aR counter 47.7 (no result: TRPML3 ag, zfTRPN1 agonist)
Cc1cc(C)nc(/N=C(\N)Nc2cccc(OCc3ccccc3)c2)n1	TRPML3 ag 61.2, OXTR agonist 46.1, V1aR counter 49.7, zfTRPN1 agonist 72.3
Cc1onc(-c2ccccc2)c1C(=O)NC(=S)NNC(=O)c1ccccc1O	TRPML3 ag 54.5, OXTR agonist 65.0, V1aR counter 68.0, zfTRPN1 agonist 81.0
CC(=O)Nc1cccc(C(=O)/C=C/c2ccc(/C=C/C(=O)c3cccc(NC(C)=O)c3)cc2)c1	none
CC(C)C[C@H]1CN=C(Nc2ccccc2)N1CCc1ccc(F)cc1	OXTR agonist 44, V1aR counter 59 (no result: TRPML3 ag, zfTRPN1 agonist)
O=C(N/N=C/c1cc(Cl)cc(Cl)c1O)c1ccncc1	OXTR agonist 28.6, V1aR counter 27.5, zfTRPN1 agonist 23.9
CN(C)c1ccc(/C=C/c2nc3ccccc3c(=O)n2-c2ccc(C(=O)O)cc2)cc1	OXTR agonist 77.3, V1aR counter 82.4 (no result: TRPML3 ag, zfTRPN1 agonist)
C=CCn1c(=O)c(C(=O)NCc2ccccc2Cl)c(O)c2ccccc21	none (no result: TRPML3 ag, zfTRPN1 agonist)
CCOC(=O)c1sc(NC(=O)CSc2nnc(Cc3ccccc3)o2)c(C(=O)OCC)c1C	none
CCCN1C=CC(=C/C=C(\C#N)C(=O)OCC)C=C1	TRPML3 ag 15, OXTR agonist 62, V1aR counter 49, zfTRPN1 agonist 19
CC(=O)NNC(=S)NC(=O)c1cccc([N+](=O)[O-])c1	none
Cc1cc(C)nc(/N=C(\N)Nc2ccc(OCCC(C)C)cc2)n1	OXTR agonist 49.7, V1aR counter 48.0 (no result: TRPML3 ag, zfTRPN1 agonist)
CCOc1nc(C)cc(C)c1S(=O)(=O)c1cccc(C)c1	none
COC(=O)CN(c1nc(C)cc(OC)n1)S(=O)(=O)c1ccccc1	none (no result: OXTR agonist, V1aR counter, OXTR potentiator)
Cc1cc(C(=O)Nn2cnnc2)ccc1[N+](=O)[O-]	none (no result: TRPML3 ag, zfTRPN1 agonist)
O=c1oc2c3c4c(cc2c(C(F)(F)F)c1CCN1CCOCC1)CCCN4CCC3	OXTR agonist 33.9, V1aR counter 33.0, zfTRPN1 agonist 19.9
Cn1c(CN2CCCCC2)nc2cc(NS(=O)(=O)c3ccc(Cl)cc3)ccc21	OXTR agonist 33.6, V1aR counter 31.9
CC(C)C[C@H]1CN=C(Nc2ccccc2)N1CCc1cccc(F)c1	OXTR agonist 51, V1aR counter 73 (no result: TRPML3 ag, zfTRPN1 agonist)
CCOC(=O)Cc1csc(NC(=O)COc2ccc(N(C)S(=O)(=O)c3ccc(C)cc3)cc2)n1	none
CCN1/C(=C/c2ccc3cc(C)cc(C)c3[n+]2CC)Sc2cc(C)ccc21	TRPML3 ag 14.9, zfTRPN1 agonist 50.2 (no result: OXTR agonist, V1aR counter, OXTR potentiator)
Cc1cc(C)c2c(=O)n(CC(=O)Nc3ccc(Cl)cc3)sc2n1	OXTR agonist 32.2, V1aR counter 30.3
CC1=NN(c2ccccc2)C(=O)/C1=C\C=C\c1ccccc1	none
O=C(NNC(=S)NC(=O)c1ccccc1Cl)c1cccc([N+](=O)[O-])c1	OXTR agonist 28.4, V1aR counter 23.1 (no result: TRPML3 ag, zfTRPN1 agonist)
Cc1cccc(Nc2nc(N)nc(CN3CCC(C(N)=O)CC3)n2)c1C	none
CCOC(=O)C1CCN(C(c2cccnc2)c2c(NC(=O)c3ccco3)sc(C)c2C)CC1 (stereo not given)	OXTR potentiator 12
CCOc1ccc(-c2c(C(=O)N/N=C/c3ccc(C)o3)nnn2-c2nonc2N)cc1	none (no result: TRPML3 ag, zfTRPN1 agonist)
OC(COc1ccccc1)Cn1c2ccccc2c2ccccc21 (stereo not given)	none
O=C(/C=C/Nc1ccc(F)cc1)c1cccs1	none
c1ccc(CNc2nc(NCc3ccccc3)c3ccccc3n2)cc1	OXTR agonist 28.3, V1aR counter 21.4
O=C(N/N=C/c1c(O)ccc2ccccc12)c1cccc(C(F)(F)F)c1	TRPML3 ag 15, OXTR agonist 46, V1aR counter 53, zfTRPN1 agonist 35
CCN(CC)c1ccc(/C=C(\C#N)c2nc(-c3cccs3)c(NC(C)=O)s2)cc1	TRPML3 ag 29, zfTRPN1 agonist 22 (no result: OXTR agonist, V1aR counter, OXTR potentiator)
O=C1SCCC1NS(=O)(=O)c1ccc([N+](=O)[O-])cc1 (stereo not given)	OXTR potentiator 26 (no result: TRPML3 ag, zfTRPN1 agonist)
Cc1cccc(C(=O)NNC(=S)NC(=O)c2cccs2)c1	OXTR agonist 64.9, V1aR counter 63.1 (no result: TRPML3 ag, zfTRPN1 agonist)
O=C(NNC(=S)NCc1ccccc1)c1cccc([N+](=O)[O-])c1	none
C[C@H](CCC(=O)O)[C@H]1CC[C@H]2[C@@H]3[C@H](O)C[C@@H]4C[C@H](O)CC[C@]4(C)[C@H]3CC[C@]12C	none (no result: TRPML3 ag, zfTRPN1 agonist)
COC(=O)c1nn(-c2ccc(F)cc2)ccc1=O	none
CCOC(=O)NC(=O)/C(C#N)=C\Nc1sccc1C(=O)OC	TRPML3 ag 18.3, OXTR agonist 56.9, V1aR counter 52.6, zfTRPN1 agonist 22.0
COc1cc(/C=C2\SC(=S)N(c3cccnc3)C2=O)ccc1O	OXTR agonist 24.3, V1aR counter 26.4, zfTRPN1 agonist 20.8
O=C(COC(=O)c1ccccc1)Nc1ncc([N+](=O)[O-])s1	none (no result: TRPML3 ag, zfTRPN1 agonist)
CN(C)S(=O)(=O)c1ccc(C(=O)NCC(=O)Nc2ccc(F)c(F)c2)cc1	none (no result: TRPML3 ag, zfTRPN1 agonist)
CCc1ccc(-c2nc(CN3CCC(C(=O)N4CCN(c5ccccn5)CC4)CC3)c(C)o2)cc1	none
CC1(c2ccc(OC(F)F)cc2)NC(=O)N(CC(=O)Nc2ccc3c(c2)OCO3)C1=O (stereo not given)	TRPML3 ag 26.4, OXTR agonist 39.2, V1aR counter 45.4, zfTRPN1 agonist 30.2
Cc1ccc(-c2noc(CCC(=O)NCCCN3CCN(c4cccc(Cl)c4)CC3)n2)cc1	OXTR agonist 30.7, V1aR counter 21.1
COc1cc(Nc2cc(C)nc3ncnn23)cc(OC)c1OC	none
COc1ccccc1NC(=O)CCCN1C(=O)C(c2ccccc2)Oc2cccnc21 (stereo not given)	none (no result: TRPML3 ag, zfTRPN1 agonist)
